Measured values: ChEMBL document CHEMBL3992509, “Discovery of a Highly Potent, Selective, and Metabolically Stable Inhibitor of Receptor-Interacting Protein 1 (RIP1) for the Treatment of Systemic Inflammatory Response Syndrome” (J Med Chem, 2017)
The source made the active and inactive calls. The rule behind the calls is not given here.

How the values were obtained:
Mus musculus [1] = assay: Protection against TNFalpha-induced multiorgan damage in C57BL/6J mouse assessed as serum LDH level at 0.3 to 3 mg/kg, ip pretreated for 17 mins followed by TNFalpha injection and subsequent compound treatment once in every 12 hrs measured 24 hrs post TNFalpha injection; format: functional, organism-based
Outline: (§1)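 C57BL/6 mice given 4 μg mTNFα (~0.18 mg/kg) IV. Compound 0.3, 1, 3 mg/kg IP 17 min before and then every 12 h; vehicle controls. Blood taken 12 h and 24 h after TNFα. Assays: IL-6 and IL-1β; serum LDH, CK, AST, creatinine, BUN, amylase.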

Mus musculus [2] = assay: Protection against TNFalpha-induced multiorgan damage in C57BL/6J mouse assessed as serum CK-MB level at 0.3 to 3 mg/kg, ip pretreated for 17 mins followed by TNFalpha injection and subsequent compound treatment once in every 12 hrs measured 24 hrs post TNFalpha injection; format: functional, organism-based; outline: as §1
Mus musculus [3] = assay: Protection against TNFalpha-induced multiorgan damage in C57BL/6J mouse assessed as inhibition of TNFalpha-induced increase in IL-6 level at 0.3 to 3 mg/kg, ip pretreated for 17 mins followed by TNFalpha injection and subsequent compound treatment once in every 12 hrs measured after 12 hrs; format: functional, organism-based; outline: as §1
Mus musculus [4] = assay: Protection against TNFalpha-induced pancreas damage in C57BL/6J mouse at 0.3 to 3 mg/kg, ip pretreated for 17 mins followed by TNFalpha injection and subsequent compound treatment once in every 12 hrs measured 24 hrs post TNFalpha injection by hematoxylin and eosin staining based assay; format: functional, organism-based
Outline: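 Mice given mTNFα IV; compound 0.3, 1, 3 mg/kg IP 17 min before and every 12 h. Killed 24 h post-TNFα. Organs fixed 24 h in 10% neutral buffered formalin, paraffin-embedded, 5-μm sections, H&E stained; ×200, at least three mice each.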

[5] = Apparent permeability from basolateral to apical side in MDCK cells harboring MDR1; format: ADME, cell-based, Canis lupus familiaris; conditions: dog
Outline: (§2)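 Permeability measured in MDCK-MDR1 cell monolayers in both directions, apical-to-basolateral and basolateral-to-apical; efflux ratio derived from the two Papp values.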

[6] = Apparent permeability from apical to basolateral side in MDCK cells harboring MDR1; format: ADME, cell-based, Canis lupus familiaris; conditions: dog; outline: as §2
[7] = Oral bioavailability in C57BL/6J mouse at 10 mg/kg by LC-MS/MS analysis; format: ADME, organism-based; conditions: in vivo
Outline: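 C57BL/6 mice (n = 3) dosed IV, IP or PO; blood sampled by eye puncture at various time points; plasma levels by LC-MS/MS; parameters from individual animal data by non-compartmental analysis.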

## CCC(C)(C)C(=O)N(O)Cc1ccccc1
Mus musculus [1]
  Activity: Active
Mus musculus [2]
  Activity: Active
Mus musculus [3]
  inhibition: Active
Mus musculus [4]
  Activity: Active
[5]
  Papp B→A: > 30 ×10⁻⁶ cm/s
[6]
  Papp A→B: > 30 ×10⁻⁶ cm/s
[7]
  bioavailability: 22%
